This is a sample that favours compounds with a hit; in the whole collection about 3% have one here.
Wnt bcat act: activates Wnt/beta-catenin signaling in a reporter cell assay; activator, plate reader; activation, % at 9.35 µM; 1.2% of 300,000 active; AID 743398; in the data active = activation above about 30%, passing the limit was not always enough;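 also: 0% = neutral control wells and 100% = positive control wells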
NSD2 inh: inhibitors of human histone methyltransferase NSD2; O96028; NSD2 peptide methylation, AlphaScreen, 120 min; inhibition, % at 12.5 µM; 0.54% of 310,000 active; AID 743445; in the data active = inhibition above about 50%
CASP6 VEID inh: inhibitors of human caspase-6. P55212. purified caspase-6, Z-VEID-R110 cleavage fluorescence. inhibition, % at 12.5 µM. 0.53% of 350,000 active;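 active = mean inhibition across replicates at least about 35%, with every replicate also reaching that limit, limit read from the data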;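 also: 0% = median of neutral control wells and 100% = no fluorescence left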
MITF TRPM1 HTS: MITF TRPM1 promoter activation in melanoma cells | SK-MEL-5 TRPM1-promoter luciferase, 24 h; % of positive control, neutral wells = 0 | activation, % at 12.5 µM | 0.75% of 300,000 active;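 active = mean activation of at least 80% with every replicate also reaching 80%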;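 also: 0% = neutral control wells and 100% = parthenolide positive control wells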
XiGFP reactiv: X-chromosome reactivation activator. XiGFP mouse fibroblasts, % GFP-positive cells imaging, 3 d; cells co-treated with 5-aza-dC sensitizer; scaled so ellipticine positive control = 100%. activation, % at 7.58 µM. 0.055% of 360,000 active. AID 743238;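 active = mean normalized replicate activation at least 10% and every replicate at or above 10%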;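 also: 0% = median of on-plate neutral control wells and 100% = ellipticine 6 µM median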
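Material: SV40-immortalized XiGFP fibroblast cells, line 68-5-11 | Buffer or medium: DMEM containing 5-aza-dC | Dosing: One concentration, pinned | Times: 3 d treatment, 15 min room-temperature fixation | Controls: Ellipticine 6 µM positive control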
esBAF inh: SWI/SNF esBAF complex inhibition; mouse ES cells, Bmi1-luciferase knock-in reporter, 24 h; 100% = twice the neutral-well signal; reporter increase, % at 12.5 µM; 2% of 350,000 active; in the data active = activation above about 40%;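 also: 0% = median of the plate's neutral control wells and 100% = double that signal; a rise in the Bmi1 reporter signal indicates esBAF inhibition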
AlphaScreen art: counter-screen for NSD2 inhibitors: AlphaScreen artifacts; AlphaScreen artifact counterscreen, preloaded methylated H4 peptide; 9.4% of 1,500 active; AID 1053174; AC35, µM (series often up to 10 µM), for the others: at the highest dose activity change, negative = signal loss; shares compounds with NSD2 inh; call rule not given here
* hit, by the source's call; x = no result shown.

SMILES	Wnt bcat act	NSD2 inh	CASP6 VEID inh	MITF TRPM1 HTS	XiGFP reactiv	esBAF inh	AlphaScreen art
COc1ccc(NC2=CC(c3cccc(OC)c3)N(c3ccc(OC)cc3)C2=O)cc1 (configuration not stated)	x	51.8*	x	-11.4	0.0	x	-7.8%
COc1ccc(CN(C)C[C@H]2OCCCC[C@@H](C)Oc3ccc(NC(=O)CCC(F)(F)F)cc3C(=O)N([C@@H](C)CO)C[C@@H]2C)cc1	x	x	-2.5	x	0.0	-0.3	x
CNC(=O)C[C@@H]1CC[C@@H]2[C@H](COc3ccc(NC(=O)Nc4ccccc4F)cc3C(=O)N2C)O1	x	x	5.8	x	0.3	-3.1	x
NC(=S)NN=Cc1ccc(-c2ccc(S(=O)(=O)Nc3ncccn3)cc2)o1	1.7	144.6*	37.9*	-2.5	-0.1	x	-7.7%
Cc1cc(/C=C\c2nc(O)c([N+](=O)[O-])c(=O)[nH]2)c(C)n1-c1ccccc1	-0.4	61.7*	61.1*	1.1	0.0	x	-8.0%
O=c1c2ccccc2nnn1CSc1nc2ccccc2c(=O)n1CCCO	-3.4	51.6*	-5.5	7.5	0.2	-5.4	0.8%
COc1cccc(=O)c2c(C)n(-c3ccc(C(=O)O)cc3)c(C)c12	0.4	78.7*	26.1	3.4	0.2	x	-7.9%
COc1cc(OC)c(C(=O)NNC(=S)NC2CCCCC2)cc1OC	-2.7	-1.2	-2.0	2.4	0.0	x	x
C[C@@H]1CCCCO[C@H](CN(C)Cc2ccc(C(=O)O)cc2)[C@H](C)CN([C@@H](C)CO)C(=O)c2cc(NC(=O)Nc3ccc4c(c3)OCO4)ccc2O1	x	x	0.8	x	-1.1	-0.8	x
O=C(NC1(O)C(=O)c2ccccc2C1=O)c1ccccc1	x	109.6*	x	-5.6	x	x	3.1%
COc1ccc2c3c([nH]c2c1)[C@H](CO)N(Cc1ccccn1)CC31CN(C(C)=O)C1	x	x	x	x	-0.1	x	x
CC1C/C(=C\c2cccnc2)C(=O)/C(=C/c2cccnc2)C1 (configuration not stated)	x	57.8*	x	-96.9	x	x	-7.7%
CC(=O)C(C(C)=O)C1(O)C(=O)c2ccccc2C1=O	-0.8	103.6*	8.5	-0.7	-0.1	2.2	0.5%
CCOC(=O)C1=C(COC(=O)c2sccc2C)NC(=O)NC1C (configuration not stated)	-1.2	-4.7	1.1	-5.2	0.3	-6.1	x
O=c1[nH]c(-[n+]2ccccc2)c(/C=N/NC([S-])=Nc2ccccc2)s1	-0.7	1.4	2.7	x	0.3	x	x
O=C(NCCc1ccccn1)C1CCCN1S(=O)(=O)c1ccc(Cl)cc1 (configuration not stated)	1.4	119.4*	x	2.4	0.3	2.2	-1.3%
COc1ccc(/C=C(\C#N)C(=O)N2COCC2(C)C)cc1	-1.7	59.4*	3.6	-6.6	0.4	10.6	0.6%
Cc1ccc(S(=O)(=O)N(C)C[C@@H]2OCCCC[C@H](C)Oc3ccc(N(C)C)cc3C(=O)N([C@@H](C)CO)C[C@@H]2C)cc1	x	x	-0.1	x	-0.2	-1.3	x
Cc1cc(=O)n(Cc2ccccc2)c2ccccc12	3.8	-0.6	-2.1	0.5	0.2	-0.6	x
CCCC(CCC(=O)Nc1cccc([N+](=O)[O-])c1)C(=O)O (configuration not stated)	3.8	83.4*	-0.5	6.4	-0.1	-5.4	-0.6%
CC(=O)N1CCN(C(=O)c2ccc(-c3cccc(C(F)(F)F)c3)o2)CC1	-2.3	-0.9	1.2	11.7	-0.1	-1.0	x
CN(C)c1cccc2c1c(NC(=O)Nc1ccccc1)nn2C	1.6	87.7*	-3.5	x	0.0	-2.9	-1.0%
Cc1noc(C)c1S(=O)(=O)Nc1ccc2c(c1)CC(=O)N([C@@H](C)CO)C[C@@H](C)[C@H](CN(C)S(=O)(=O)c1cn(C)cn1)O2	x	x	x	x	-1.0	-3.3	x
COc1ccc2nc(C)cc(Nc3ccc(C)cc3)c2c1	-2.6	13.9	1.1	-11.5	0.0	2.3	x
COc1cccc(C2c3c(oc4ccccc4c3=O)C(=O)N2CCCN(C)C)c1OC (configuration not stated)	x	60.5*	x	-16.4	x	x	-0.4%
SMILES	Wnt bcat act	NSD2 inh	CASP6 VEID inh	MITF TRPM1 HTS	XiGFP reactiv	esBAF inh	AlphaScreen art
COc1ccc2c3c(n(C)c2c1)[C@@H](CO)N(Cc1ccccc1F)CC31CCN(C(C)=O)CC1	x	x	x	x	0.4	x	x
Cc1cc(F)c(F)c(C(=O)N2C(C)CCCC2C)c1Cl (configuration not stated)	1.5	58.5*	-3.0	x	-0.1	x	1.5%
CCN1CCC(CNCc2cn(-c3ccc(OC)cc3)nc2-c2ccccc2Cl)C1 (configuration not stated)	-3.0	75.0*	-77.8	-10.9	0.1	x	-3.9%
Cc1cc(N2CCOCC2)nc2ccc(NC(=O)CCC(=O)N3CCN(c4ccc(F)cc4)CC3)cc12	4.1	22.5	5.4	8.6	0.0	13.5	x
O=C(NC1(O)C(=O)c2ccccc2C1=O)c1c(Cl)cccc1Cl	-2.4	110.8*	39.3*	x	0.0	x	1.4%
COc1cc(C(=O)NC2CCCc3ccccc32)cc(OC)c1OC (configuration not stated)	0.0	102.2*	1.7	-9.2	-0.1	-6.8	-4.4%
Cc1ccc(C2=NC(=O)/C(=C/c3cc(O)c(O)c(Br)c3)S2)cc1	-1.0	119.6*	78.9*	-2.2	0.0	6.3	8.21µM*
COc1ccc(CN(C)C[C@@H]2Oc3ccc(NC(=O)C4CC4)cc3CC(=O)N([C@@H](C)CO)C[C@H]2C)cc1	x	x	-1.1	x	-0.7	x	x
Cc1cccnc1NC(=O)C1CCCN1S(=O)(=O)c1ccc(Cl)cc1 (configuration not stated)	-1.9	0.4	5.0	-1.0	0.3	0.5	x
O=C(c1cccnc1)N1CC[C@@H]2[C@H]1c1cc(C#Cc3cccnc3)ccc1N[C@@H]2CO	x	x	0.0	x	0.0	1.5	x
O=C(Nc1ccc2c3c(cccc13)CC2)c1ccco1	x	1.0	x	34.2	x	26.8	x
CN(C)C(=O)C[C@H]1CC[C@@H]2[C@H](COc3ccc(NC(=O)c4ccc(F)c(F)c4)cc3C(=O)N2C)O1	x	x	0.5	x	0.1	-2.1	x
O=C(C[C@H]1C[C@H]2c3cc(NC(=O)NC4CCCC4)ccc3O[C@H]2[C@H](CO)O1)NCc1ccc(-c2ccccc2)cc1	x	x	1.9	x	0.5	6.0	x
CC1(C)CN(c2cccc(C#N)c2)C1=O	-1.4	55.9*	-1.0	4.8	0.0	x	-3.4%
Cc1cc(=O)cc(C)n1-c1ccc(O)cc1	-2.6	71.4*	7.6	-3.6	0.1	x	-1.7%
Cc1nnc(NC(=O)c2ccco2)s1	-2.7	x	-1.3	0.9	0.0	5.6	x
COc1ccc(-n2nnnc2SCC(=O)c2ccc3c(c2)OCCO3)cc1	-0.5	97.9*	x	-10.7	x	-12.6	-3.5%

High-throughput results deposited in PubChem BioAssay by Broad Institute.
